Data from ChEMBL document CHEMBL4428127, “Discovery of 5-Phenyl-N-(pyridin-2-ylmethyl)-2-(pyrimidin-5-yl)quinazolin-4-amine as a Potent I Kur Inhibitor” (ACS Med Chem Lett, 2016).
Each block holds one compound with its values, some of them ahead of it.

How the values were obtained:
[1] = biological target: T1, Potassium voltage-gated channel subfamily A member 5 (Homo sapiens, UniProt P22460); test: Inhibition of human Kv1.5 transfected in mouse LTK cells; assay type: cell-based
hERG (KCNH2) [2] = biological target: T2, hERG (KCNH2) (Homo sapiens, UniProt Q12809); test: Inhibition of human ERG expressed in HEK293 cells at 1 uM by thallium flux assay; assay type: cell-based; details: HEK293 cells that express hERG
T2 sequence (Q12809 whole entry): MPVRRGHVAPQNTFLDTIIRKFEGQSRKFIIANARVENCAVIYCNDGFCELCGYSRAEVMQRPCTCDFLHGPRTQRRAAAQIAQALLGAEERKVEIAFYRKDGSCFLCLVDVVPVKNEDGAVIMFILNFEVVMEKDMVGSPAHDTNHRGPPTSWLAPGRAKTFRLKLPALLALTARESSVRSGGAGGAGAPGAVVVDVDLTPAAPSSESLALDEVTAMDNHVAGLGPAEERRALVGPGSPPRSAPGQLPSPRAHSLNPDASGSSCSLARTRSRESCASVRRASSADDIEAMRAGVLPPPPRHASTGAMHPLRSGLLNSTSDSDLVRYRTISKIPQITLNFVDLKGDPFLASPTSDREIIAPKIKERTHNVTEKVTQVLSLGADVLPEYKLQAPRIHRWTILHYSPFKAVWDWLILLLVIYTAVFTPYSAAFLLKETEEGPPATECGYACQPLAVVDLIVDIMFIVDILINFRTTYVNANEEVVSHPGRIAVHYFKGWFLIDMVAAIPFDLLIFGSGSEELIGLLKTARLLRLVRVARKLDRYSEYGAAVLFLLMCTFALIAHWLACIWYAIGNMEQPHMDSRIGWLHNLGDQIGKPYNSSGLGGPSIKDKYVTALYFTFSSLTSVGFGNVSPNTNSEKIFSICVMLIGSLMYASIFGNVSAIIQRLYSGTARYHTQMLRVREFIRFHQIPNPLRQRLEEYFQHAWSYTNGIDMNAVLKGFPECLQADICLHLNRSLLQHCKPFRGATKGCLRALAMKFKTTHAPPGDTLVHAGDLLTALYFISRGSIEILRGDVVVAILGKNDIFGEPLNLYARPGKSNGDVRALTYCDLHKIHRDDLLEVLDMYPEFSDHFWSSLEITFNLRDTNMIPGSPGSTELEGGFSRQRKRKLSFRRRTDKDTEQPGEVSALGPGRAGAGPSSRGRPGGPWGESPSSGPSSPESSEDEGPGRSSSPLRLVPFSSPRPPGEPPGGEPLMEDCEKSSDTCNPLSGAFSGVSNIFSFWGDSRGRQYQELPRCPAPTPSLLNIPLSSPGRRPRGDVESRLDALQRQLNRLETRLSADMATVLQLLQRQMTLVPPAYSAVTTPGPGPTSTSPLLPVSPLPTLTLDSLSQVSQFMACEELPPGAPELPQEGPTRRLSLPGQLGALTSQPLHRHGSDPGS

[3] = biological target: T1, Potassium voltage-gated channel subfamily A member 5; test: Inhibition of human Kv1.5 transfected in mouse LTK cells at 0.3 uM; assay type: cell-based
[4] = biological target: Voltage-gated inwardly rectifying potassium channel KCNH2 (Homo sapiens, UniProt Q12809); test: Inhibition of human ERG expressed in HEK293 cells by thallium flux assay; assay type: cell-based
Sequence of Voltage-gated inwardly rectifying potassium channel KCNH2 (Q12809 whole entry): as above

[5] = Stability in rat liver microsomes; assay type: ADME, Microsome
[6] = Clearance in Sprague-Dawley rat hemodynamic/VERP model at 2 mg/kg, iv; assay type: ADME, organism-based; details: in vivo
[7] = Volume of distribution at steady state in Sprague-Dawley rat hemodynamic/VERP model at 2 mg/kg, iv; assay type: ADME, organism-based; details: in vivo, read-out: Vdss
[8] = Half life in Sprague-Dawley rat hemodynamic/VERP model at 2 mg/kg, iv; assay type: ADME, organism-based; details: in vivo
[9] = Half life in Sprague-Dawley rat hemodynamic/VERP model at 5 mg/kg, po; assay type: ADME, organism-based; details: in vivo
[10] = Oral bioavailability in Sprague-Dawley rat hemodynamic/VERP model at 5 mg/kg; assay type: ADME, organism-based; details: in vivo
[11] = Pro-arrhythmic activity in rat assessed as plasma concentration required to increase 98 +/- 3% ventricular effective refractory period at 10 mg/kg, iv as 10 mins infusion; assay type: ADME, organism-based
Summary of the method: (§1)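 Rats fitted with a multielectrode catheter in the left ventricle to record ventricular effective refractory period. Dose 10 mg/kg i.v. infused over 10 min, n = 2. Percent VERP increase reported together with the plasma concentration reached.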

Rattus norvegicus = test: Pro-arrhythmic activity in rat assessed as increase in ventricular effective refractory period at 10 mg/kg, iv as 10 mins infusion; assay type: ADME, organism-based; details: in vivo; summary of the method: as §1
Oryctolagus cuniculus = test: Increase in atrial effective refractory period in rabbit at 3 mg/kg, iv as 30 mins infusion measured at 20 mins; assay type: functional
Summary of the method: (§2)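 Anesthetized rabbits given 3 mg/kg i.v. in DMF vehicle, infused over 30 min, n = 3–4. Atrial ERP, VERP, QTc (Delta QTc cf), systolic and mean blood pressure, and heart rate recorded as change at 20 min. Plasma concentration sampled at the end of infusion.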

[12] = Plasma concentration in rabbit at 3 mg/kg, iv as 30 mins infusion; assay type: ADME, organism-based, Oryctolagus cuniculus; summary of the method: as §2
[13] = Toxicity in rabbit assessed as change in systolic blood pressure at 3 mg/kg, iv as 30 mins infusion measured at 20 mins; assay type: organism-based, Oryctolagus cuniculus; details: in vivo; summary of the method: as §2
[14] = Toxicity in rabbit assessed as change in mean blood pressure at 3 mg/kg, iv as 30 mins infusion measured at 20 mins; assay type: organism-based, Oryctolagus cuniculus; details: in vivo; summary of the method: as §2
[15] = Toxicity in rabbit assessed as change in heart rate at 3 mg/kg, iv as 30 mins infusion measured at 20 mins; assay type: organism-based, Oryctolagus cuniculus; details: in vivo; summary of the method: as §2
[16] = Metabolic stability in rat liver microsomes assessed as parent compound remaining at 10 mins; assay type: ADME, Microsome; details: read-out: Stability
Summary of the method: (§3)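 Compound incubated with rat or mouse liver microsomes; percent parent remaining measured at 10 min.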

[17] = Metabolic stability in mouse liver microsomes assessed as parent compound remaining at 10 mins; assay type: ADME, Microsome; details: read-out: Stability; summary of the method: as §3
Cytochrome P450 2C9 [18] = biological target: T3, Cytochrome P450 2C9 (Homo sapiens, UniProt P11712); test: Inhibition of CYP2C9 (unknown origin) at 4 uM; assay type: ADME
T3 sequence (P11712 whole entry): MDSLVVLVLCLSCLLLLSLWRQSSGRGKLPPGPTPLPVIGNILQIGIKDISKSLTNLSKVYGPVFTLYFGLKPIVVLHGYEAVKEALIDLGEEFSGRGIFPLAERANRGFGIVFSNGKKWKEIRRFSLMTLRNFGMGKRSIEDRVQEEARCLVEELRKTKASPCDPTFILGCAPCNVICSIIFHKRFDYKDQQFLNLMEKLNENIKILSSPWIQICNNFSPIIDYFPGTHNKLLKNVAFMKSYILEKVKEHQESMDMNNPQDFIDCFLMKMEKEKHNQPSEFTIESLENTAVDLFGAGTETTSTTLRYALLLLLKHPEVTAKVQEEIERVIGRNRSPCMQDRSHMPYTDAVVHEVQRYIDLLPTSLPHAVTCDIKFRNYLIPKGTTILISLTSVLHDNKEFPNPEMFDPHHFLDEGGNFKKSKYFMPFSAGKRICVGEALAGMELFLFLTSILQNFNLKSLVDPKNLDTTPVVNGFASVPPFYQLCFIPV

Cytochrome P450 2C19 [19] = biological target: T4, Cytochrome P450 2C19 (Homo sapiens, UniProt P33261); test: Inhibition of CYP2C19 (unknown origin) at 3 uM; assay type: ADME
T4 sequence (P33261 whole entry): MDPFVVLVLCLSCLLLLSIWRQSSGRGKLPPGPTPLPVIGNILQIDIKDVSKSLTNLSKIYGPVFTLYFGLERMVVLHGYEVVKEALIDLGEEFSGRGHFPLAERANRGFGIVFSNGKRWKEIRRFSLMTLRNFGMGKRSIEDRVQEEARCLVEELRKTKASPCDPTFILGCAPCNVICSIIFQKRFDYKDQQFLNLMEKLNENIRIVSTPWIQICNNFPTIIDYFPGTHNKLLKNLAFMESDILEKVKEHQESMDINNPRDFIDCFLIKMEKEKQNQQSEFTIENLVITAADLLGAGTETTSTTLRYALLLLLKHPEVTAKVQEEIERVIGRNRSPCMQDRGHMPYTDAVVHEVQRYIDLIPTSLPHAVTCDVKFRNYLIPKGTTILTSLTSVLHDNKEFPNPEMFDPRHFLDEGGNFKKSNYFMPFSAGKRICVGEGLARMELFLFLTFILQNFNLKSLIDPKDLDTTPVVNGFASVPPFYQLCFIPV

[20] = Toxicity in Sprague-Dawley rat VEPR model assessed as seizures at plasma concentration of 7.7 uM administered at 10 mg/kg, iv; assay type: organism-based; details: in vivo
[21] = Toxicity in rabbit assessed as change in corrected QT time interval at 3 mg/kg as 30 mins infusion; assay type: organism-based, Oryctolagus cuniculus; details: in vivo, iv, 0.5 h; summary of the method: as §2
[22] = Plasma concentration in rat VERP model at 3 mg/kg, iv as 5 mins infusion measured 10 mins post dose; assay type: ADME, organism-based
Summary of the method: (§4)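 Rat VERP model, i.v. infusion over 5 min at 3 or 10 mg/kg. Plasma and brain concentrations measured 10 min after the end of infusion.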

[23] = Drug uptake in brain of rat VERP model at 3 mg/kg, iv as 5 mins infusion measured 10 mins post dose; assay type: ADME, organism-based; details: read-out: Drug uptake; summary of the method: as §4
[24] = Plasma concentration in rat VERP model at 10 mg/kg, iv as 5 mins infusion measured 10 mins post dose; assay type: ADME, organism-based; summary of the method: as §4
[25] = Drug uptake in brain of rat VERP model at 10 mg/kg, iv as 5 mins infusion measured 10 mins post dose; assay type: ADME, organism-based; details: read-out: Drug uptake; summary of the method: as §4
hERG (KCNH2) [26] = biological target: T2, hERG (KCNH2); test: Inhibition of human ERG expressed in HEK293 cells at 10 uM by thallium flux assay; assay type: cell-based; details: HEK293 cells that express hERG
Cytochrome P450 2C9 [27] = biological target: T3, Cytochrome P450 2C9; test: Inhibition of CYP2C9 (unknown origin) at 1 uM; assay type: ADME
Cytochrome P450 2C19 [28] = biological target: T4, Cytochrome P450 2C19; test: Inhibition of CYP2C19 (unknown origin) at 1 uM; assay type: ADME
hERG (KCNH2) [29] = biological target: T2, hERG (KCNH2); test: Inhibition of human ERG expressed in HEK293 cells at 0.3 uM by thallium flux assay; assay type: cell-based; details: HEK293 cells that express hERG

T1 sequence (P22460 whole entry): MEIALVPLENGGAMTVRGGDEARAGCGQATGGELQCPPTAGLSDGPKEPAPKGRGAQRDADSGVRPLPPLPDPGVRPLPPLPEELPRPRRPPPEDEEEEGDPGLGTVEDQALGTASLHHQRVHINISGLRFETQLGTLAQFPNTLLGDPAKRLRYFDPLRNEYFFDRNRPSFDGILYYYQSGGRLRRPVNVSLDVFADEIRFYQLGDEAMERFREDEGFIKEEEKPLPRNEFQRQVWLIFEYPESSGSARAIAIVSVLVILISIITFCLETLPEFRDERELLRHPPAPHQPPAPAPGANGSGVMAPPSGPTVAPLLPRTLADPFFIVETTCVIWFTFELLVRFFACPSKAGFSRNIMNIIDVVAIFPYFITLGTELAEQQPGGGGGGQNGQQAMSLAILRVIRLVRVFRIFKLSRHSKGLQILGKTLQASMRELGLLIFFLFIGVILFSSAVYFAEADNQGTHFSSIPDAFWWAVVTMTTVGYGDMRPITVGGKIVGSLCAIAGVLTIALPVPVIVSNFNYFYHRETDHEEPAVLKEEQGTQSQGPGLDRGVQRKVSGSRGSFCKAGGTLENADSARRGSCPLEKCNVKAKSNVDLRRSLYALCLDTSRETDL

SMILES: FC(F)(F)c1ccc(-c2cccc3nc(-c4cncnc4)nc(NCc4ccccn4)c23)cc1
IC50 [1]: 150 nM

SMILES: NC(=O)c1ccc(-c2cccc3nc(-c4cncnc4)nc(NCc4ccccn4)c23)cc1
inhibition [3]: 8%

SMILES: Fc1cccc(-c2cccc3nc(-c4cncnc4)nc(NCc4ccccn4)c23)c1
inhibition [3]: 37%

SMILES: Cc1noc(C)c1-c1nc(NCc2ccccn2)c2c(-c3ccccc3)cccc2n1
IC50 [1]: 90 nM
IC50 [4]: 3100 nM

SMILES: FC(F)(F)c1nc(NCc2ccccn2)c2c(-c3ccccc3)cccc2n1
IC50 [1]: 80 nM
IC50 [4]: 10000 nM

SMILES: Clc1nc(NCc2ccccn2)c2cc(-c3ccccc3)ccc2n1
inhibition [3]: 14%

SMILES: NC(=O)c1nc(NCc2ccccn2)c2c(-c3ccccc3)cccc2n1
inhibition [3]: 9%

SMILES: Clc1nc(NCc2ccccn2)c2ccc(-c3ccccc3)cc2n1
inhibition [3]: 9%

SMILES: c1ccc(-c2cccc3nc(C4CC4)nc(NCc4ccccn4)c23)cc1
IC50 [1]: 170 nM

SMILES: Cc1n[nH]c(C)c1-c1nc(NCc2ccccn2)c2c(-c3ccccc3)cccc2n1
inhibition [3]: 20%

SMILES: Cn1cncc1-c1nc(NCc2ccccn2)c2c(-c3ccccc3)cccc2n1
inhibition [3]: 41%
IC50 [4]: 2700 nM

SMILES: Clc1nc(NCc2ccccn2)c2cccc(-c3ccccc3)c2n1
inhibition [3]: 9%

SMILES: COCCNc1ncc(-c2nc(NCc3ccccn3)c3c(-c4ccccc4)cccc3n2)cn1
inhibition [3]: 20%

SMILES: CN(C)c1nc(NCc2ccccn2)c2c(-c3ccccc3)cccc2n1
inhibition [3]: 59%
IC50 [4]: 2500 nM

SMILES: Fc1ccc(-c2cccc3nc(-c4cncnc4)nc(NCc4ccccn4)c23)cc1
IC50 [1]: 250 nM

SMILES: N#Cc1nc(NCc2ccccn2)c2c(-c3ccccc3)cccc2n1
IC50 [1]: 50 nM
IC50 [4]: > 80000 nM

Continued, in another order:

IC50 [1]: 130 nM
SMILES: N#Cc1ccc(-c2nc(NCc3ccccn3)c3c(-c4ccccc4)cccc3n2)cn1
inhibition at 1 µM (hERG (KCNH2) [2]): 51%

IC50 [1]: 70 nM
inhibition [3]: 86%
Stability [5]: Unstable
clearance [6]: 8.2 mL/min/kg
Vd [7]: 2.3 L/kg
half-life [8]: 7.3 h
half-life [9]: 1.9 h
bioavailability [10]: 10%
concentration at 0.5 h [12]: 9.1 µM
SMILES: Clc1nc(NCc2ccccn2)c2c(-c3ccccc3)cccc2n1
IC50 [4]: > 80000 nM
concentration at 10 min [11]: 26 µM
Activity (Rattus norvegicus): 98%
Activity (Oryctolagus cuniculus): 9%
Activity [13]: 0.1%
Activity [14]: -1%
Activity [15]: -3.2%

IC50 [1]: 120 nM
SMILES: COc1cncc(-c2nc(NCc3ccccn3)c3c(-c4ccccc4)cccc3n2)c1

IC50 [1]: 40 nM
SMILES: c1ccc(-c2cccc3nc(-c4ccncc4)nc(NCc4ccccn4)c23)cc1
IC50 [4]: 6700 nM

IC50 [1]: 90 nM
clearance [6]: 4.6 mL/min/kg
Vd [7]: 5.2 L/kg
half-life [8]: 15 h
half-life [9]: 3.5 h
bioavailability [10]: 6.3%
concentration at 0.5 h [12]: 2.7 µM
remaining at 10 min [16]: 58%
remaining at 10 min [17]: 75%
inhibition (INH) (Cytochrome P450 2C9 [18]): Active
inhibition (INH) (Cytochrome P450 2C19 [19]): Active
concentration at 10 min [22]: 3.1 µM
concentration at 10 min [23]: 8.8 µM
concentration at 10 min [24]: 7.7 µM
concentration at 10 min [25]: 25 µM
SMILES: c1ccc(-c2cccc3nc(-c4cncnc4)nc(NCc4ccccn4)c23)cc1
Activity (Rattus norvegicus): Non-Toxic
Activity (Oryctolagus cuniculus): 21.4%
Activity [20]: Non-Toxic
Time [21]: 13 ms
Activity [13]: -3.4%
Activity [14]: -3.8%
Activity [15]: -3.1%
inhibition at 10 µM (hERG (KCNH2) [26]): 43%

inhibition [3]: 72%
SMILES: Cc1nc(NCc2ccccn2)c2c(-c3ccccc3)cccc2n1
IC50 [4]: 4600 nM

IC50 [1]: 60 nM
remaining at 10 min [16]: 7%
remaining at 10 min [17]: 22%
inhibition (INH) (Cytochrome P450 2C9 [27]): Active
inhibition (INH) (Cytochrome P450 2C19 [28]): Active
SMILES: c1ccc(-c2cccc3nc(-c4cccnc4)nc(NCc4ccccn4)c23)cc1

IC50 [1]: 160 nM
SMILES: c1ccc(-c2cccc3nc(-c4cn[nH]c4)nc(NCc4ccccn4)c23)cc1
inhibition at 1 µM (hERG (KCNH2) [2]): 88%

IC50 [1]: 50 nM
SMILES: c1ccc(-c2cccc3nc(-c4cncs4)nc(NCc4ccccn4)c23)cc1
IC50 [4]: 6200 nM

IC50 [1]: 100 nM
SMILES: COc1ncc(-c2nc(NCc3ccccn3)c3c(-c4ccccc4)cccc3n2)cn1

IC50 [1]: 110 nM
SMILES: O=c1ccc(-c2nc(NCc3ccccn3)c3c(-c4ccccc4)cccc3n2)c[nH]1
inhibition at 0.3 µM (hERG (KCNH2) [29]): 91%
